Rows were chosen to be rich in hits. Some 0.86% of all compounds tested hit in one or more screens of this group.
S100A4 MyoIIA – S100A4-myosin IIA interaction inhibition. inhibition, % at 10.7 µM. hit rate 0.14% among 360,000. S100A4/TAMRA-MyoIIA peptide fluorescence polarization;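 active means mean inhibition of at least 70% across replicates, with every replicate also reaching that level; inconclusive means mean inhibition reaches 70% but some replicates fall short; inactive means mean inhibition below 70%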
Target sequence (P26447 whole entry, looked up): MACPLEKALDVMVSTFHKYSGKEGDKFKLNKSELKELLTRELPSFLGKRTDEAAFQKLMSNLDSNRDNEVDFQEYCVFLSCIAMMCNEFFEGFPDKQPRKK
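Test system – S100A4 monomer (human) · Compound – single-point compound testing · Schedule – 5 min incubation before reading · Probe or stimulus – TAMRA-labelled myosin IIA heavy-chain peptide probe, 5 nM · Benchmarks – neutral control DMSO, positive control TFP · Medium – Calcium-containing HEPES buffer, pH 7.2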
ERAP1 HTS inh – ERAP1 (human) enzyme inhibition; Q9NZ08; recombinant ERAP1, Leu-AMC fluorescence, 60 min; inhibition, % at 10.7 µM; hit rate 0.15% among 340,000; AID 652197;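 active means mean replicate inhibition of at least 30%, or all replicates individually reaching that 30% level; inactive means mean below 30% and not every replicate reaching it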
Rtt109 HAT inh – blocks Candida albicans Rtt109/Vps75 acetyltransferase activity. Q5AAJ8. purified Rtt109/Vps75, ThioGlo CoA-SH fluorescence, 4 h. inhibition, % at 34.9 µM. hit rate 0.16% among 330,000. AID 540336;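 active means inhibition of at least 50% in every replicate; inconclusive means best replicate reaches 50% inhibition but some replicates fall short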
Target sequence (Q5AAJ8 whole entry, looked up): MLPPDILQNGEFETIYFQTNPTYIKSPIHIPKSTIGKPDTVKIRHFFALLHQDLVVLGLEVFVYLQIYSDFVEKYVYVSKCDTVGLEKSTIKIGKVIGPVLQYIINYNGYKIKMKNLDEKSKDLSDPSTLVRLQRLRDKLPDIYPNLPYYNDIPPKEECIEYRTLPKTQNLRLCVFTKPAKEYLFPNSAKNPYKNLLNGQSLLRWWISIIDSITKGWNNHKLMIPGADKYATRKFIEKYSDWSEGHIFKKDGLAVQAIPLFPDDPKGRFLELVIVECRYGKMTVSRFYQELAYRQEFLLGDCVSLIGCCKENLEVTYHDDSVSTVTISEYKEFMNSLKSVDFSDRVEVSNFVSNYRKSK
AF4-AF9 inh – MLL-AF4/AF9 protein interaction inhibition; P42568; AlphaScreen, biotin-AF4 peptide binding to FLAG-AF9; inhibition, % at 10 µM; hit rate 0.47% among 350,000;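 active means every replicate reaching a set inhibition limit, whatever the replicate mean, cut at about 25% in these data; inconclusive means mean inhibition reaches that limit but some replicates miss it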
miR122 inh – inhibitors of miR-122 in Huh7 cells; Huh7 miR-122 Renilla luciferase sensor, 48 h; neutral wells = 0, positive control = 100; activation (reporter increase), % at 12.5 µM; hit rate 0.3% among 340,000;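 active means mean replicate activation score at least 90 and every replicate individually at or above 90; inconclusive means only one of the two criteria met; inactive means neither criterion met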;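 further: higher luciferase means less miR-122 activity so hits act as miR-122 inhibitors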
A number is an active result; n = inactive; u = inconclusive; x = no result shown; ! = a repeat was not active; [ ] = another dose, or the depositor's remark.

SMILES | S100A4 MyoIIA | ERAP1 HTS inh | Rtt109 HAT inh | AF4-AF9 inh | miR122 inh
O=C(O)c1cccc(-c2ccc(/C=N/Nc3ccc([N+](=O)[O-])cc3)o2)c1 | n | n | n | n | n
Cn1cccc2[nH]c(=O)nc1-2 | n | 88.8 | n | n | n
O=C(CSc1ncnc2c1nnn2Cc1ccc(F)cc1)NCC1CCCO1 (stereo unspecified) | 74 | n | n | n | x
C#CCOCCOCCOCCNc1nc(N2CCN(C(=O)[C@H](CCCN=C(N)N)n3cc(C(N)[C@@H](C)CC)nn3)CC2)nc(N2CCN(C(=O)[C@H](CCC(=O)O)n3cc([C@@H](N)CCCCN)nn3)CC2)n1 (stereo partly specified) | n | n | n | n | x
COc1ccc(OC)c2sc(N(CCN(C)C)C(=O)c3ccc4ccccc4c3)nc12 | n | n | n | 28 | n
COc1ccc2c3c([nH]c2c1)[C@H](CO)N(C(=O)CN(C)C)CC31CN(Cc2ccccc2Cl)C1 | x | x | x | 32 | x
Cc1ccc(S(=O)(=O)N(C)C[C@@H]2Oc3ccc(NC(=O)C4CC4)cc3CC(=O)N([C@@H](C)CO)C[C@H]2C)cc1 | n | n | x | n | n
CCc1cc(-c2n[nH]c(C)c2-c2nc3ccccc3n2C)c(O)cc1O | n | n | n | n | n
O=C(O)c1ccc(-c2ccc(/C=N/Nc3ccc([N+](=O)[O-])cc3)o2)cc1 | n | n | 50.0 | n | x
C[N+](C)(C)CCOC(=O)C1(c2ccccc2)CCCC1 | x | x | n | x | n
CC1CCN(C(=O)c2[nH]cnc2C(=O)N[C@@H](C)C(=O)OCc2ccccc2)CC1 | 138 | x | n | n | n
C[C@@H]1CN([C@@H](C)CO)S(=O)(=O)c2ccc(C#CC3CCCC3)cc2O[C@H]1CN(C)C(=O)Cc1ccccc1 | n | n | x | n | 108[16.7 µM]
Cc1ccc(NC(=O)N(CCCN2CCOCC2)Cc2cccnc2)cc1C | n | n | n | 39.2 | n
COc1ccc(S(=O)(=O)Nc2cc(C)ccc2OC)cc1C | x | x | n | x | 114
COCCNC(=O)C[C@@H]1CC[C@H]2[C@@H](COc3ccc(NC(C)=O)cc3C(=O)N2C)O1 | x | x | x | x | 183.3[16.7 µM]
CN(C)S(=O)(=O)c1ccc(NC(=S)NC(=O)C2CCC2)cc1 | n | n | n | n | n
COc1ccc(C(C)C)cc1S(=O)(=O)NCc1ccccn1 | x | x | n | x | n
C/C=C/c1ccc2c(c1)O[C@@H](CN(C)C(=O)CN(C)C)[C@H](C)CN([C@@H](C)CO)S2(=O)=O | n | n | x | n | n
O=C(Nc1c(C(=O)N2CCN(c3ccccn3)CC2)oc2ccccc12)c1ccc([N+](=O)[O-])cc1 | n | n | n | n | 143.5
Cc1noc(C)c1NC(=O)N(C)C[C@H]1Oc2ncc(C#CCN(C)C)cc2C(=O)N([C@H](C)CO)C[C@H]1C | n | n | x | n | n
C[C@H]1CN([C@@H](C)CO)C(=O)CCCn2cc(nn2)CO[C@@H]1CN(C)C(=O)Nc1ccc(N2CCCCC2)cc1 | n | n | x | 38.3! | n
CN1C(=O)c2cc(NC(=O)Cc3ccccc3)ccc2OC[C@@H]2O[C@H](CC(=O)NCc3ccc(Cl)cc3)CC[C@H]21 | x | x | x | x | n
Cc1ccccc1C(=O)N1CCC(C(=O)N(CC(C)C)c2c(N)n(CC(C)C)c(=O)[nH]c2=O)CC1 | n | n | n | n | n
COc1ccc(S(=O)(=O)Nc2ccc3ccccc3c2)cc1C | x | x | n | x | 109
CCC(=O)Nc1ccc2c(c1)C(=O)N(C)C[C@H](OC)[C@H](C)CN(CC1CCCCC1)[C@H](C)CO2 | n | n | x | n | n
SMILES | S100A4 MyoIIA | ERAP1 HTS inh | Rtt109 HAT inh | AF4-AF9 inh | miR122 inh
CC#C[C@]1(O)CC[C@H]2[C@@H]3CCC4=CC(=O)CCC4=C3[C@@H](c3ccc(N(C)C)cc3)C[C@@]21C | n | n | n | 32.9 | n
COc1ccc(Cc2nnc(NC(=O)c3cc(OC)c(OC)c(OC)c3)s2)cc1 | n | n | 55 | n | n
c1cc(Nc2cccc3nccnc23)c2nccnc2c1 | n | n | n | 26 | n
COc1ccc(NS(=O)(=O)c2cc(NC(=O)c3ccc(F)cc3)ccc2OC)cc1 | x | x | n | x | 108.4
O=c1c[n+]([O-])c2ccccc2n1OCc1c(F)cccc1F | x | x | n | x | 111
Fc1ccccc1C1CC(c2ccco2)=Nc2ccccc2S1 (stereo unspecified) | n | x | 83 | n | n
O=C(Oc1ccc(F)cc1)c1ccc2c(=O)n3c(nc2c1)CCC3 | n | 32 | n | n | x
CN(C)C(=O)C[C@@H]1C=C[C@H](NC(=O)Nc2cccc(F)c2)[C@@H](CO)O1 | 97.4 | n | x | n | x

Screening results: PubChem, Broad Institute
